System: SF-539
Assay: Growth inhibition of human SF-539 cells measured after 48 hrs by sulforhodamine B assay
Assay type: functional
Settings: not given
How it was run: (§1)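 Panel of 39 human cancer cell lines tested at the Japanese Foundation for Cancer Research. Five concentrations per compound, spanning 10⁻¹¹–10⁻⁷ M, 10⁻¹⁰–10⁻⁶ M or 10⁻⁸–10⁻⁴ M, were used to build dose-response curves. GI₅₀ is the concentration giving 50% growth inhibition relative to control.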

| SMILES | GI50 [µM] |
| --- | --- |
| CC(C)[C@H]1NC(=O)C[C@H]2/C=C/CCSSC[C@@H](NC1=O)C(=O)NCC(=O)NCC(=O)O2 | 3.3 |

System: HCC 2998
Assay: Growth inhibition of human HCC 2998 cells measured after 48 hrs by sulforhodamine B assay
Assay type: functional
Settings: not given
How it was run: as §1

| GI50 [µM] | SMILES |
| --- | --- |
| 13 | CC(C)[C@H]1NC(=O)C[C@H]2/C=C/CCSSC[C@@H](NC1=O)C(=O)NCC(=O)NCC(=O)O2 |

System: not listed separately
Assay: Growth inhibition of human HBC5 cells measured after 48 hrs by sulforhodamine B assay
Assay type: functional
Settings: not given
How it was run: as §1

| SMILES | GI50 [µM] |
| --- | --- |
| CC(C)[C@H]1NC(=O)C[C@H]2/C=C/CCSSC[C@@H](NC1=O)C(=O)NCC(=O)NCC(=O)O2 | 39 |

System: MKN-74
Assay: Growth inhibition of human MKN-74 cells measured after 48 hrs by sulforhodamine B assay
Assay type: functional
Settings: not given
How it was run: as §1

| GI50 [µM] | SMILES |
| --- | --- |
| 16 | CC(C)[C@H]1NC(=O)C[C@H]2/C=C/CCSSC[C@@H](NC1=O)C(=O)NCC(=O)NCC(=O)O2 |

System: not listed separately
Assay: Growth inhibition of human HBC4 cells measured after 48 hrs by sulforhodamine B assay
Assay type: functional
Settings: not given
How it was run: as §1

| SMILES | GI50 [µM] |
| --- | --- |
| CC(C)[C@H]1NC(=O)C[C@H]2/C=C/CCSSC[C@@H](NC1=O)C(=O)NCC(=O)NCC(=O)O2 | 13 |

System: PC-3
Assay: Growth inhibition of human PC-3 cells measured after 48 hrs by sulforhodamine B assay
Assay type: functional
Settings: not given
How it was run: as §1

| GI50 [µM] | SMILES |
| --- | --- |
| 11 | CC(C)[C@H]1NC(=O)C[C@H]2/C=C/CCSSC[C@@H](NC1=O)C(=O)NCC(=O)NCC(=O)O2 |

System: OVCAR-5
Assay: Growth inhibition of human OVCAR-5 cells measured after 48 hrs by sulforhodamine B assay
Assay type: functional
Settings: not given
How it was run: as §1

| GI50 [µM] | SMILES |
| --- | --- |
| 3.1 | CC(C)[C@H]1NC(=O)C[C@H]2/C=C/CCSSC[C@@H](NC1=O)C(=O)NCC(=O)NCC(=O)O2 |

System: HT-29
Assay: Growth inhibition of human HT-29 cells measured after 48 hrs by sulforhodamine B assay
Assay type: functional
Settings: not given
How it was run: as §1

| GI50 [µM] | SMILES |
| --- | --- |
| 2.7 | CC(C)[C@H]1NC(=O)C[C@H]2/C=C/CCSSC[C@@H](NC1=O)C(=O)NCC(=O)NCC(=O)O2 |

System: NCI-H226
Assay: Growth inhibition of human NCI-H226 cells measured after 48 hrs by sulforhodamine B assay
Assay type: functional
Settings: not given
How it was run: as §1

| GI50 [µM] | SMILES |
| --- | --- |
| 61 | CC(C)[C@H]1NC(=O)C[C@H]2/C=C/CCSSC[C@@H](NC1=O)C(=O)NCC(=O)NCC(=O)O2 |

System: OVCAR-3
Assay: Growth inhibition of human OVCAR-3 cells measured after 48 hrs by sulforhodamine B assay
Assay type: functional
Settings: not given
How it was run: as §1

| GI50 [µM] | SMILES |
| --- | --- |
| 13 | CC(C)[C@H]1NC(=O)C[C@H]2/C=C/CCSSC[C@@H](NC1=O)C(=O)NCC(=O)NCC(=O)O2 |

System: not listed separately
Assay: Growth inhibition of human BSY1 cells measured after 48 hrs by sulforhodamine B assay
Assay type: functional
Settings: BSY-1
How it was run: as §1

| SMILES | GI50 [µM] |
| --- | --- |
| CC(C)[C@H]1NC(=O)C[C@H]2/C=C/CCSSC[C@@H](NC1=O)C(=O)NCC(=O)NCC(=O)O2 | 18 |

System: HCT-116
Assay: Growth inhibition of human HCT-116 cells measured after 48 hrs by sulforhodamine B assay
Assay type: functional
Settings: not given
How it was run: as §1

| GI50 [µM] | SMILES |
| --- | --- |
| 2.5 | CC(C)[C@H]1NC(=O)C[C@H]2/C=C/CCSSC[C@@H](NC1=O)C(=O)NCC(=O)NCC(=O)O2 |

System: OVCAR-4
Assay: Growth inhibition of human OVCAR-4 cells measured after 48 hrs by sulforhodamine B assay
Assay type: functional
Settings: not given
How it was run: as §1

| GI50 [µM] | SMILES |
| --- | --- |
| 46 | CC(C)[C@H]1NC(=O)C[C@H]2/C=C/CCSSC[C@@H](NC1=O)C(=O)NCC(=O)NCC(=O)O2 |

System: RXF 631
Assay: Growth inhibition of human RXF 631 cells measured after 48 hrs by sulforhodamine B assay
Assay type: functional
Settings: not given
How it was run: as §1

| SMILES | GI50 [µM] |
| --- | --- |
| CC(C)[C@H]1NC(=O)C[C@H]2/C=C/CCSSC[C@@H](NC1=O)C(=O)NCC(=O)NCC(=O)O2 | 91 |

System: SF-295
Assay: Growth inhibition of human SF-295 cells measured after 48 hrs by sulforhodamine B assay
Assay type: functional
Settings: not given
How it was run: as §1

| SMILES | GI50 [µM] |
| --- | --- |
| CC(C)[C@H]1NC(=O)C[C@H]2/C=C/CCSSC[C@@H](NC1=O)C(=O)NCC(=O)NCC(=O)O2 | 40 |

System: MKN-45
Assay: Growth inhibition of human MKN-45 cells measured after 48 hrs by sulforhodamine B assay
Assay type: functional
Settings: not given
How it was run: as §1

| GI50 [µM] | SMILES |
| --- | --- |
| 100 | CC(C)[C@H]1NC(=O)C[C@H]2/C=C/CCSSC[C@@H](NC1=O)C(=O)NCC(=O)NCC(=O)O2 |

System: SNB-78
Assay: Growth inhibition of human SNB-78 cells measured after 48 hrs by sulforhodamine B assay
Assay type: functional
Settings: not given
How it was run: as §1

| SMILES | GI50 [µM] |
| --- | --- |
| CC(C)[C@H]1NC(=O)C[C@H]2/C=C/CCSSC[C@@H](NC1=O)C(=O)NCC(=O)NCC(=O)O2 | 0.61 |

System: A549
Assay: Growth inhibition of human A549 cells measured after 48 hrs by sulforhodamine B assay
Assay type: functional
Settings: not given
How it was run: as §1

| GI50 [µM] | SMILES |
| --- | --- |
| 10 | CC(C)[C@H]1NC(=O)C[C@H]2/C=C/CCSSC[C@@H](NC1=O)C(=O)NCC(=O)NCC(=O)O2 |

System: ACHN
Assay: Growth inhibition of human ACHN cells measured after 48 hrs by sulforhodamine B assay
Assay type: functional
Settings: not given
How it was run: as §1

| GI50 [µM] | SMILES |
| --- | --- |
| 43 | CC(C)[C@H]1NC(=O)C[C@H]2/C=C/CCSSC[C@@H](NC1=O)C(=O)NCC(=O)NCC(=O)O2 |

System: MDA-MB-231
Assay: Growth inhibition of human MDA-MB-231 cells measured after 48 hrs by sulforhodamine B assay
Assay type: functional
Settings: not given
How it was run: as §1

| GI50 [µM] | SMILES |
| --- | --- |
| 9.2 | CC(C)[C@H]1NC(=O)C[C@H]2/C=C/CCSSC[C@@H](NC1=O)C(=O)NCC(=O)NCC(=O)O2 |

System: MKN-28
Assay: Growth inhibition of human MKN-28 cells measured after 48 hrs by sulforhodamine B assay
Assay type: functional
Settings: not given
How it was run: as §1

| GI50 [µM] | SMILES |
| --- | --- |
| 95 | CC(C)[C@H]1NC(=O)C[C@H]2/C=C/CCSSC[C@@H](NC1=O)C(=O)NCC(=O)NCC(=O)O2 |
